Data as given in ChEMBL document CHEMBL4043283, “Discovery and Preclinical Development of IIIM-290, an Orally Active Potent Cyclin-Dependent Kinase Inhibitor” (J Med Chem, 2018).

How the values were obtained:
[1] = Half life in monkey liver S9 fraction preincubated for 5 mins followed by NADPH addition measured after 30 mins by LC-MS/MS analysis; assay type: ADME, tissue-based, Macaca mulatta; conditions: rhesus monkey
[2] = tested on: MIA PaCa-2; experiment: Cell cycle arrest in human MIAPaCa2 cells assessed as accumulation at S phase at 1.5 uM after 24 hrs by propidium iodide staining-based flow cytometric method (reference value: 33%); assay type: functional
[3] = Cmax in BALB/c mouse at 3 mg/kg, po by LC-MS/MS analysis; assay type: ADME, organism-based; set-up: dose 3 mg/kg, route oral; conditions: in vivo
[4] = Intrinsic clearance in monkey liver microsomes assessed per mg of protein at 100 uM after 30 mins by LC-MS/MS analysis; assay type: ADME, Macaca mulatta, microsome; conditions: rhesus monkey, read-out: CLH
[5] = Chemical stability of compound in phosphate buffered saline at pH 7.4 assessed as parent compound remaining at 120 ug/ml after 24 hrs by HPLC method; assay type: physicochemical; conditions: read-out: Stability
[6] = tested on: alpha-1 acid glycoprotein; experiment: Binding affinity to alpha-1 acid glycoprotein (unknown origin); assay type: ADME; conditions: human, read-out: PB (converted)
[7] = tested on: MDA-MB-231; experiment: Growth inhibition of human MDA-MB-231 cells after 48 hrs by MTT assay; assay type: functional; conditions: MDA-MB-231, 48 h
Summary of the method: (§1)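 Cancer cell lines sourced from the National Cancer Institute (USA). Cells kept in appropriate growth medium at 37 °C, 95% humidity, 5% CO2. Antiproliferation read by tetrazolium (MTT) assay. GI50 values were determined only for compounds selected after an initial single-concentration screen.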

[8] = tested on: Liver; experiment: Intrinsic clearance in human liver S9 fraction assessed per mg of protein preincubated for 5 mins followed by NADPH addition measured after 30 mins by LC-MS/MS analysis; assay type: ADME, tissue-based; conditions: s9, 0.5 h
[9] = Half life in BALB/c mouse at 3 mg/kg, po by LC-MS/MS analysis; assay type: ADME, organism-based; conditions: in vivo
[10] = molecular target: Dual specificity mitogen-activated protein kinase kinase 5 (Homo sapiens) (UniProt Q13163); experiment: Inhibition of partial length wild type human MEK5 expressed in mammalian expression system at 0.5 uM by KINOMEscan method relative to control
Summary of the method: (§2)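 Competition binding screen (KINOMEscan) at 0.5 μM; primary binding read out as % of control, lower values indicating stronger interaction.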

[11] = Chemical stability of compound in phosphate buffered saline at pH 6.8 assessed as parent compound remaining at 120 ug/ml after 24 hrs by HPLC method; assay type: physicochemical; conditions: read-out: Stability
[12] = Half life in mouse hepatocytes at 3 uM after 180 mins by LC-MS/MS analysis; assay type: ADME, cell-based, Hepatocyte
[13] = molecular target: Cytochrome P450 2D6 (Homo sapiens, UniProt P10635); experiment: Inhibition of human CYP2D6 using fluorogenic substrate preincubated with co-factor for 10 mins followed by enzyme-substrate addition by fluorometric method; assay type: ADME
Summary of the method: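 Cofactor plus test item or vehicle, in triplicate, preincubated 10 min at 37 °C; prewarmed enzyme–substrate mix added and incubated at 37 °C with shaking. Quench: acetonitrile (CYP2C19, CYP3A4) or 0.25 M Tris in 60% methanol (CYP2C9, CYP2D6). Metabolite fluorescence read; % inhibition computed against enzyme controls and enzyme-free blanks.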

[14] = tested on: Ehrlich; experiment: Antitumor activity against Swiss mouse EAC allografted in Swiss albino mouse assessed as tumor growth inhibition at 70 mg/kg, po administered for 9 day measured on day 13 relative to control; assay type: functional; conditions: read-out: TGI
[15] = tested on: HCT-116; experiment: Antitumor activity against human HCT116 cells xenografted in CD1 nude mouse assessed as tumor growth inhibition at 50 mg/kg, po qd administered on day 10 to 25 post tumor inoculation relative to control; assay type: functional; conditions: HCT-116, po, 240 h, read-out: TGI
[16] = Tmax in BALB/c mouse at 10 mg/kg, po by LC-MS/MS analysis; assay type: ADME, organism-based; conditions: in vivo
[17] = Tmax in Sprague-Dawley rat at 3 mg/kg, po by LC-MS/MS analysis; assay type: ADME, organism-based; conditions: in vivo
[18] = molecular target: Tyrosine-protein kinase Blk (Homo sapiens) (UniProt P51451); experiment: Inhibition of partial length wild type human BLK expressed in bacterial expression system at 0.5 uM by KINOMEscan method relative to control; summary of the method: as §2
[19] = tested on: MIA PaCa-2; experiment: Cell cycle arrest in human MIAPaCa2 cells assessed as accumulation at G2 phase at 1.5 uM after 24 hrs by propidium iodide staining-based flow cytometric method (reference value: 30%); assay type: functional
[20] = Cmax in BALB/c mouse at 30 mg/kg, po by LC-MS/MS analysis; assay type: ADME, organism-based; set-up: dose 30 mg/kg, route oral; conditions: in vivo
[21] = tested on: HCT-116; experiment: Growth inhibition of human HCT116 cells after 48 hrs by MTT assay; assay type: functional; conditions: HCT-116, 48 h; summary of the method: as §1
[22] = AUC (0 to t) in BALB/c mouse at 1 mg/kg, iv by LC-MS/MS analysis; assay type: ADME, organism-based; conditions: in vivo
[23] = Tmax in BALB/c mouse at 30 mg/kg, po by LC-MS/MS analysis; assay type: ADME, organism-based; conditions: in vivo
[24] = Growth inhibition of HGF after 48 hrs by MTT assay; assay type: cell-based; conditions: human, HGF cells
[25] = Half life in mouse liver microsomes at 100 uM after 30 mins by LC-MS/MS analysis; assay type: ADME, microsome
Summary of the method: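 Parent loss followed over time to give half-life, with NADPH as cofactor for microsomal phase I metabolism.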

[26] = Tmax in BALB/c mouse at 3 mg/kg, po by LC-MS/MS analysis; assay type: ADME, organism-based; conditions: in vivo
[27] = Intrinsic clearance in mouse liver microsomes assessed per mg of protein at 100 uM after 30 mins by LC-MS/MS analysis; assay type: ADME, microsome; conditions: read-out: CLH
[28] = Protein binding in human plasma at 3 uM after 5 hrs by equilibrium dialysis method; assay type: ADME, cell-free; conditions: read-out: PPB (converted)
[29] = molecular target: CDK2/Cyclin A2 (Homo sapiens) (UniProt P24941+P20248); experiment: Inhibition of CDK2/cyclin A (unknown origin) at 0.5 uM using histone H1 as substrate after 30 mins in presence of [33P]-gamma-ATP by filter binding assay relative to control; assay type: protein-complex assay
[30] = tested on: PBL; experiment: Genotoxicity in human PBL at 0.125 to 2 ug/ml in presence of cytokinesis blocking agent cytochalasin B and liver S9 fraction by micronucleus test; assay type: toxicity, cell-based
[31] = tested on: HL-60; experiment: Growth inhibition of human HL60 cells at 10 uM after 48 hrs by MTT assay relative to control; assay type: functional; conditions: HL-60, 48 h, read-out: GI
Summary of the method: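 Single-concentration primary screen at 10 μM by MTT assay. Cells were NCI-sourced cancer lines grown in appropriate medium at 37 °C, 95% humidity, 5% CO2. Growth inhibition is expressed relative to control.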

[32] = molecular target: CDK1/Cyclin A (Homo sapiens, UniProt P06493); experiment: Inhibition of CDK1/cyclin A (unknown origin) after 30 mins in presence of [33P]-gamma-ATP by filter binding assay; assay type: protein-complex assay
[33] = molecular target: CYP3A4 (Homo sapiens, UniProt P08684); experiment: Inhibition of human CYP3A4 at 2 uM using fluorogenic substrate after 30 mins by fluorometric method relative to control; assay type: ADME; conditions: probe fluorogenic substrate
[34] = tested on: A549; experiment: Growth inhibition of human A549 cells after 48 hrs by MTT assay; assay type: functional; conditions: A549, 48 h; summary of the method: as §1

Tyrosine-protein kinase Blk (Homo sapiens), sequence (P51451 2-505 limits assumed): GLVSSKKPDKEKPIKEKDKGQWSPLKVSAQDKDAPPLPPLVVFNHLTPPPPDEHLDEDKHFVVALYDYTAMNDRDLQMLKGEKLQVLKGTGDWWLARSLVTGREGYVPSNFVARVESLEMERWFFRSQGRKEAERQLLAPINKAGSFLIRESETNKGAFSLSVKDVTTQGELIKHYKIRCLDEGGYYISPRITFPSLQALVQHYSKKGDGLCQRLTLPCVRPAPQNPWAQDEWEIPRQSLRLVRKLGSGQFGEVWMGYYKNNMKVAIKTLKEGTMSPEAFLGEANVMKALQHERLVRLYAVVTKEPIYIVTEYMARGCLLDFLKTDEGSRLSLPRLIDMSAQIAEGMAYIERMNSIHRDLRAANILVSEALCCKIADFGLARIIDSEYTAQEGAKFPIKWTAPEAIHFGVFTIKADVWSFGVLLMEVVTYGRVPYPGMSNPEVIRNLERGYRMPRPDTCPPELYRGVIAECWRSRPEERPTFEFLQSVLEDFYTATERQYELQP
CYP3A4, sequence (P08684 whole entry): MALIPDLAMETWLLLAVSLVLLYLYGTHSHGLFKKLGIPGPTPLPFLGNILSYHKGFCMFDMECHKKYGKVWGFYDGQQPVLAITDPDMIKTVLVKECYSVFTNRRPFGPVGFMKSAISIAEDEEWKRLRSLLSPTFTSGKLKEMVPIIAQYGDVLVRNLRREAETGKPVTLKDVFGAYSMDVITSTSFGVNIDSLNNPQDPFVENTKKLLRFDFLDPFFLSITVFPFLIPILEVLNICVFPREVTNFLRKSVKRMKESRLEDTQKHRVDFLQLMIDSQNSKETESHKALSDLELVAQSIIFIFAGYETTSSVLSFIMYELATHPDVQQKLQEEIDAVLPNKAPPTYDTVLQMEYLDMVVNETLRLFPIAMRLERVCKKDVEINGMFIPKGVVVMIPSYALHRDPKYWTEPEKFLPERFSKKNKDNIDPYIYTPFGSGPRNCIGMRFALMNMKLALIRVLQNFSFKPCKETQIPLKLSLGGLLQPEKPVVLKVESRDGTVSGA
Dual specificity mitogen-activated protein kinase kinase 5 (Homo sapiens), sequence (Q13163 whole entry): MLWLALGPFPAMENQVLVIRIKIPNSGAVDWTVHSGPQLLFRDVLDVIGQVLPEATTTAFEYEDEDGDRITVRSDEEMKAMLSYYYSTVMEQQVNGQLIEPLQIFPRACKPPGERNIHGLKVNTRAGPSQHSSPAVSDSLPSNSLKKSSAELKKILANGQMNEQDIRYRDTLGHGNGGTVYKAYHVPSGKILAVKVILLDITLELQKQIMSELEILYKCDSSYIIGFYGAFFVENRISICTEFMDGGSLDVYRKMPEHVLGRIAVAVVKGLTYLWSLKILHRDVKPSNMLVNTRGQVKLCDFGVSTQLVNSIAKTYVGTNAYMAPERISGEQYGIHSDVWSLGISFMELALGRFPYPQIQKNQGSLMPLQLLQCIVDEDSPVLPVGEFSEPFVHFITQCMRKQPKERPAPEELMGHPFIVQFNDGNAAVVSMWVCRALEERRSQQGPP
CDK1/Cyclin A, sequence (P06493 whole entry): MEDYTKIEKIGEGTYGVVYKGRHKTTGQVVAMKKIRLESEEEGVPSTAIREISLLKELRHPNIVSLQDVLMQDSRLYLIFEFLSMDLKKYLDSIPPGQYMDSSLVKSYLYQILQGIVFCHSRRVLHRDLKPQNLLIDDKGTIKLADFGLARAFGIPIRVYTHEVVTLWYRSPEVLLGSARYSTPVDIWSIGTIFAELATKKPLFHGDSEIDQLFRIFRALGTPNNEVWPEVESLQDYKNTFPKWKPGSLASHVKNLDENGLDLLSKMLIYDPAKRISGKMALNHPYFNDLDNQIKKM
CDK1/Cyclin A, sequence (P20248 whole entry, further chain): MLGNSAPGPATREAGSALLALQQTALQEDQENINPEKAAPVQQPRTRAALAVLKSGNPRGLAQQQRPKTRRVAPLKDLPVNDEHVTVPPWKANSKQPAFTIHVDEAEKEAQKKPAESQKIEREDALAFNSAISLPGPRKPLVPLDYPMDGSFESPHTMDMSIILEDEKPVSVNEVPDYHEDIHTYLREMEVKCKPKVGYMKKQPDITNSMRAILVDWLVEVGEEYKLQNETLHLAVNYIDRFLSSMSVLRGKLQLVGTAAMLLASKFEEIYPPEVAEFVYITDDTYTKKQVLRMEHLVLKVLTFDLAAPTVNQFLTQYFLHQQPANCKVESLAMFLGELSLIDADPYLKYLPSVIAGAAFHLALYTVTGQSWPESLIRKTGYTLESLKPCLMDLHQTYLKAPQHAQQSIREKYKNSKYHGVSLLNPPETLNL
Cytochrome P450 2D6, sequence (P10635 whole entry): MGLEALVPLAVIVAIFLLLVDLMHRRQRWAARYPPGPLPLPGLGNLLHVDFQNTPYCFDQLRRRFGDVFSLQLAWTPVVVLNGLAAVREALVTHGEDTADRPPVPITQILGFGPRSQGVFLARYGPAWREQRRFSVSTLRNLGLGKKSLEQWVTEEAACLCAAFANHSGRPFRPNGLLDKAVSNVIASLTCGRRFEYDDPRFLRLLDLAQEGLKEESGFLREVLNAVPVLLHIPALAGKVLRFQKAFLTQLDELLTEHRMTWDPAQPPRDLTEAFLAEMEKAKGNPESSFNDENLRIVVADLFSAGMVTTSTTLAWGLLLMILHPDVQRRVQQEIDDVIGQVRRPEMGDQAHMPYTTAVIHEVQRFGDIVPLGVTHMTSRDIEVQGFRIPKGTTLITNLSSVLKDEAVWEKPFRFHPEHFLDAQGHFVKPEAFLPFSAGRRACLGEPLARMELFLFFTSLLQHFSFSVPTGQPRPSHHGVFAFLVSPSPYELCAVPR

In the case of `CN1CC[C@H](c2c(O)cc(O)c3c(=O)cc(/C=C/c4c(Cl)cccc4Cl)oc23)[C@H](O)C1`, the half-life [1] is reported as 56 min, the Activity [2] is reported as 33% and the Cmax [3] is reported as 216 nM. For the same molecule, the microsomal CLint at 100 µM [4] was 54.8 µL/min/mg, the remaining at 24 h, 120 ug/ml [5] was 100% and the fraction unbound [6] was 0.017. It also gave a GI50 [7] of 4 µM, a CLint [8] of 19 µL/min/mg and a half-life [9] of 185 min. For the same molecule, the inhibition [10] was > 98%, the remaining at 24 h, 120 ug/ml [11] was 81% and the half-life at 3 µM [12] was 186 min. For the same molecule, the IC50 [13] was > 20 µM, the inhibition in vivo at 70 mg/kg [14] was 31% and the inhibition in vivo at 50 mg/kg [15] was 40 to 52%. The Tmax [16] was 15 to 103 min, the Tmax [17] was 30 min and the inhibition [18] was > 98%. The Activity [19] was 19%, the Cmax [20] was 4110 nM and the GI50 [21] was 5 µM. The AUC(0-t) [22] was 0.525 µM·h, the Tmax [23] was 32.4 min and the GI50 at 48 h [24] was 18 µM. For the same molecule, the half-life at 100 µM [25] was > 30 min, the Tmax [26] was 22.2 min and the microsomal CLint at 100 µM [27] was < 8.8 µL/min/mg. The fraction unbound at 5 h, 3 µM [28] was 0.033, the inhibition [29] was 90% and the Activity [30] was “Non-Toxic”. For the same molecule, the inhibition of growth at 10 µM [31] was 90%, the IC50 [32] was 0.00493 µM and the inhibition at 0.5 h, 2 µM [33] was 40%. The GI50 [34] was 4 µM.
